# Key:
# [1] = test system: U2OS; experiment: Ability to inhibit release of interleukin-6 from U2OS cell lines transfected with estrogen receptor alpha; assay type: functional, cell-based; settings: Homo sapiens
# Procedure, shortened: (§1)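 Estrogen-receptor-negative osteosarcoma U2OS cells, transfected with ER-α, were screened for inhibition of IL-6 cytokine release.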
# [2] = test system: MCF7; experiment: Antiproliferative activity against MCF-7 cell line; assay type: functional, cell-based; settings: Homo sapiens
# [3] = Concentration required for inhibition of Interleukin-6 in U20S cells was determined; assay type: cell-based; procedure, shortened: as §1
Structure (SMILES),IC50 [1],IC50 [2],IC50 [3]
O=c1oc2cc(O)ccc2c(-c2ccc(OCCCCCN3CCCCC3)cc2)c1-c1ccccc1,114 nM,335 nM,–
CC/C(=C(\c1ccc(O)cc1)c1ccc(OCCN(C)C)cc1)c1ccccc1,1.9 nM,24 nM,–
O=c1oc2cc(O)ccc2c(Cc2ccc(OCCCCN3CCCCC3)cc2)c1-c1ccccc1,5 nM,13 nM,–
CCCc1c(Cc2c(F)cccc2Cl)c(=O)oc2cc(O)ccc12,–,–,300 nM
O=c1oc2cc(O)ccc2c(-c2ccc(OCCCN3CCCCC3)cc2)c1-c1ccccc1,355 nM,335 nM,–
O=c1oc2cc(O)ccc2c(-c2ccc(OCCCCN3CCCCC3)cc2)c1-c1ccccc1,69 nM,134 nM,–
O=c1oc2cc(O)ccc2c(-c2cccc(OCCCCCN3CCCCC3)c2)c1-c1ccccc1,11 nM,15 nM,–
O=c1oc2cc(O)ccc2c(-c2cccc(OCCN3CCCCC3)c2)c1-c1ccccc1,12 nM,85 nM,–
O=c1oc2cc(O)ccc2c(-c2cccc(OCCCCN3CCCCC3)c2)c1-c1ccccc1,3.2 nM,12 nM,–
O=c1oc2cc(O)ccc2c(-c2ccc(OCCCCCCN3CCCCC3)cc2)c1-c1ccccc1,145 nM,720 nM,–

# Other lines, results leading:
IC50 [1],IC50 [2],IC50 [3],Structure (SMILES)
505 nM,425 nM,–,O=c1oc2cc(O)ccc2c(-c2ccc(OCCN3CCCCC3)cc2)c1-c1ccccc1
3.1 nM,4.9 nM,–,O=C(c1ccc(OCCN2CCCCC2)cc1)c1c(-c2ccc(O)cc2)sc2cc(O)ccc12 [RALOXIFENE]
0.38 nM,7.7 nM,–,O=c1oc2cc(O)ccc2c(Cc2ccc(OCCN3CCCCC3)cc2)c1-c1ccccc1
1.5 nM,9.5 nM,–,O=c1oc2cc(O)ccc2c(-c2cccc(OCCCN3CCCCC3)c2)c1-c1ccccc1
4.4 nM,18 nM,–,O=c1oc2cc(O)ccc2c(Cc2ccc(OCCCN3CCCCC3)cc2)c1-c1ccccc1
